Article PMC7781173 (Amino Acids, 2021)

Tests used:
human C5 [1] = molecular target: T1, human C5 (Homo sapiens, UniProt P01031); assay: Ex vivo human whole blood assay; assay type: cell-based; settings: summary statement
Method in brief: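 Fresh blood from healthy volunteers, anticoagulated with lepirudin at 50 μg/mL. Pre-treated with test compound (1 nM to 1 μM) for 30 min at 37 °C, then stimulated with E. coli O111:B4 LPS at 200 ng/mL for 24 h at 37 °C. Centrifuged at 2000×g for 10 min at 4 °C; plasma C5a quantified by commercial ELISA. Concentration–response format.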

human C5 [2] = molecular target: T1, human C5; settings: ref Hoarty et al. [2015]; Ricardo et al. [2017]; cited from earlier work
rodent C5 = settings: ref Hoarty et al. [2015]; Ricardo et al. [2017]; cited from earlier work
C5b = settings: prevents assembly of the MAC; ref Yee et al. [2015]; cited from earlier work
C5 = settings: background statement, reference not given; cited from earlier work

T1 sequence (P01031 19-673 limits assumed): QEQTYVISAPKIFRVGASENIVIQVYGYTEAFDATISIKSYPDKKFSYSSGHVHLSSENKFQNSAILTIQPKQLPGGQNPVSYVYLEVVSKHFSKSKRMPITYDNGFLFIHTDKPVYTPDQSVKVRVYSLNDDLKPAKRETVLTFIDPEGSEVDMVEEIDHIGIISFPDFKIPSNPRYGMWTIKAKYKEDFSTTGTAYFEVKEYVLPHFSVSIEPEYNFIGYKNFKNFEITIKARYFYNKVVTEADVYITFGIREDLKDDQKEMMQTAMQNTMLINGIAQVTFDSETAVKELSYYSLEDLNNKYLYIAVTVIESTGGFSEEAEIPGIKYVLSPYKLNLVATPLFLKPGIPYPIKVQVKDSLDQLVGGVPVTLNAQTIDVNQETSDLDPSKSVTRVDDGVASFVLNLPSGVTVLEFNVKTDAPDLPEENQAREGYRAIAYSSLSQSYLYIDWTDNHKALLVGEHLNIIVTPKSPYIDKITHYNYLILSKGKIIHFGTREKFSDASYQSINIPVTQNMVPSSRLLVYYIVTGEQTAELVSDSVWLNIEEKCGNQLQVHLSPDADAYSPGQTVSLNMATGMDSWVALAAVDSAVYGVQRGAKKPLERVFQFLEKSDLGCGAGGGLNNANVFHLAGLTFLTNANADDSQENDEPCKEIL
T1 sequence (P01031 678-1676 limits assumed): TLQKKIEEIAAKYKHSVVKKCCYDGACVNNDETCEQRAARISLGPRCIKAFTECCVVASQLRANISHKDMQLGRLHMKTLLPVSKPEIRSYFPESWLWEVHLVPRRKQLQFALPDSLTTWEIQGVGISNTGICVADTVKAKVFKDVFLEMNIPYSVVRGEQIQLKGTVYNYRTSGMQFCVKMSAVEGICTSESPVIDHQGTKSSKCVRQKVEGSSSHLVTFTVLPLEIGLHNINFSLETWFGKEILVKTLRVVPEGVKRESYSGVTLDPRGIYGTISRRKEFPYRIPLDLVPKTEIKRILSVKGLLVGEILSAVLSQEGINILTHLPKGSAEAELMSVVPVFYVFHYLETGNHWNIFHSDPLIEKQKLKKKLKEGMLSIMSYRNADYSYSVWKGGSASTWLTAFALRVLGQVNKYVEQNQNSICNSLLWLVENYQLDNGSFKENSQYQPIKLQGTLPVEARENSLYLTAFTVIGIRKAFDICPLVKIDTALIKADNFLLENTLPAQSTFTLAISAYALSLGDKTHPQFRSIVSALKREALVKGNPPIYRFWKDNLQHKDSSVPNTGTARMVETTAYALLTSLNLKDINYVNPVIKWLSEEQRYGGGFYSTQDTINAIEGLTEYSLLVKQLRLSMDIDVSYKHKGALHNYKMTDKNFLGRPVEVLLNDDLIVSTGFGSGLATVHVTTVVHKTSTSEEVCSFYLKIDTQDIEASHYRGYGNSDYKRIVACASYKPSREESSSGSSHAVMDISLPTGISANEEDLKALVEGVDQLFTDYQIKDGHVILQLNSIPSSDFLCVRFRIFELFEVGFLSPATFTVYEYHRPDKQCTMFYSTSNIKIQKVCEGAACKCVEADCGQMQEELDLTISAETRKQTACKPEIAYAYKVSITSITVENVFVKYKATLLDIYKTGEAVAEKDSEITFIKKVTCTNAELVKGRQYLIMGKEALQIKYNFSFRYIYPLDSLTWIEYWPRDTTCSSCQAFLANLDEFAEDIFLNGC

## zilucoplan
Human C5 [1]
  LPS-induced C5a production from human blood: blocks LPS-induced C5a production
Human C5 [2]
  human C5 cleavage: does bind and inhibit human C5 cleavage
Rodent C5
  rodent C5 cleavage: little to no effect
C5b
  binding to C5b; C5b binding to C6: binds to C5b, thereby competitively inhibiting C5b binding to C6
C5
  C5 cleavage: inhibit C5 cleavage
